The source made the active and inactive calls. The rule behind the calls is not given here.
What was measured:
MDA-MB-436 [1] = assay: Antiproliferative activity against human MDA-MB-436 cells assessed as cell growth inhibition incubated for 7 days by CCK-8 assay; format: functional, cell-based; conditions: MDA-MB-436, 168 h
Procedure, shortened: (§1)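 Cells were sub-cultured at least twice and seeded for 24 h before dosing. Compounds came from 10 mM DMSO stocks, given as 10 points of 3-fold serial dilution starting at 10-20 μM. Incubation was about 7 days (Capan-1 13 days) at 37 °C, 5% CO2. Read-out was CCK-8 absorbance at 450 nm, as % growth versus DMSO wells (duplicate wells). IC50 was fitted by nonlinear regression; three independent experiments.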

CAPAN-1 [2] = assay: Antiproliferative activity against human CAPAN-1 cells assessed as cell growth inhibition incubated for 13 days by CCK-8 assay; format: functional, cell-based; conditions: CAPAN-1, 312 h; procedure, shortened: as §1
PC-3 = assay: Antiproliferation activity against human PC-3 assessed as cell growth inhibition incubated for 7 days by CCK-8 assay; format: functional, cell-based; conditions: time 7.0 day; procedure, shortened: as §1
HCC1937 = assay: Antiproliferation activity against human HCC1937 assessed as cell growth inhibition incubated for 7 days by CCK-8 assay; format: functional, cell-based; conditions: time 7.0 day; procedure, shortened: as §1
CWR22R = assay: Antiproliferation activity against human 22Rv1 assessed as cell growth inhibition incubated for 7 days by CCK-8 assay; format: functional, cell-based; conditions: time 7.0 day; procedure, shortened: as §1
MDA-MB-468 = assay: Antiproliferation activity against human MDA-MB-468 assessed as cell growth inhibition incubated for 7 days by CCK-8 assay; format: functional, cell-based; conditions: time 7.0 day; procedure, shortened: as §1
LNCaP = assay: Antiproliferation activity against human LNCAP assessed as cell growth inhibition incubated for 7 days by CCK-8 assay; format: functional, cell-based; conditions: time 7.0 day; procedure, shortened: as §1
SW-620 [3] = assay: Antiproliferation activity against human SW620 assessed as cell growth inhibition incubated for 7 days by CCK-8 assay; format: functional, cell-based; conditions: time 7.0 day; procedure, shortened: as §1
MDA-MB-231 = assay: Antiproliferation activity against human MDA-MB-231 assessed as cell growth inhibition incubated for 7 days by CCK-8 assay; format: functional, cell-based; conditions: time 7.0 day; procedure, shortened: as §1
MDA-MB-436 [4] = assay: Induction of DNA damage in human MDA-MB-436 cells assessed as increase in gammaH2AX foci formation incubated for 24 hrs by Western blot analysis; format: functional, cell-based; conditions: dose microM 0.1-10, time 24.0 hrs
Procedure, shortened: (§2)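 MDA-MB-436 (BRCA1-/-) or Capan-1 (BRCA2-/-) cells were treated 24 h at the indicated concentrations. Lysis was in RIPA buffer with protease inhibitors, and 20-30 μg protein was run on SDS-PAGE. Blots were probed for γH2AX, with β-tubulin as the loading control, and detected by ECL.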

CAPAN-1 [5] = assay: Induction of DNA damage in human Capan1 cells assessed as increase in gammaH2AX foci formation incubated for 24 hrs by Western blot analysis; format: functional, cell-based; conditions: dose microM 0.1-10, time 24.0 hrs; procedure, shortened: as §2
CAPAN-1 [6] = assay: Antitumor activity against CAPAN-1 cells xenografted in Balb/c mouse assessed as tumor growth inhibition at 100 mg/kg, po qd administered for 21 days; format: functional, organism-based; conditions: time 21.0 day
Procedure, shortened: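 Male BALB/c nude mice (5-6 weeks old) carried subcutaneous Capan-1 xenografts (5×10^6 cells, right armpit). At ~150 mm³ they were randomized (6 per group). Dosing was 100 mg/kg by oral gavage daily for 21 days, or 25 mg/kg intraperitoneally 5 times a week for 3 weeks. Vehicle was 5% DMSO/20% PEG400/10% Cremophor EL/65% saline. Tumor volume was (length/2)×width², measured 2-3 times weekly.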

[7] = Acute toxicity in Balb/c mouse xenografted with SW-620 cells assessed as mean weight loss at 10 mg/kg, po qd administered for 5 days in presence of TMZ measured on day 9 relative to control; format: organism-based; conditions: in vivo, 216 h
Procedure, shortened: (§3)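 Male BALB/c nude mice carried SW620 xenografts (6×10^6 cells s.c.), randomized at ~150 mm³ (6 per group). TMZ 50 mg/kg was given orally once daily on days 0-4, 45 min after the partner drug. Partners were 5 or 10 mg/kg intraperitoneally or 10 mg/kg by oral gavage, daily for 5 days. Vehicle was 5% DMSO/20% PEG400/10% Cremophor EL/65% saline. Tumor volume and body weight were recorded 2-3 times weekly.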

SW-620 [8] = assay: Potentiation of TMZ induced antitumor activity against SW-620 cells xenografted in Balb/c mouse assessed as tumor growth suppression at 10 mg/kg, po qd administered for 5 days; format: functional, organism-based; conditions: time 5.0 day; procedure, shortened: as §3
[9] = Acute toxicity in Balb/c mouse xenografted with Capan1 cells assessed as lethality at 100 mg/kg, po qd administered for 5 days in presence of cisplatin; format: organism-based; conditions: in vivo, 120 h, time 5 day
Procedure, shortened: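 Male BALB/c nude mice (5–6 weeks) carried s.c. Capan-1 xenografts (5×10^6 cells, right armpit) and were randomised at about 150 mm³, 6 per group. The agent was given once daily on days 0–4, by oral gavage or i.p., in DMSO/PEG400/Cremophor EL/saline vehicle. Cisplatin 6 mg/kg in saline was given i.p. on day 2, 45 min after the agent. Body weight was recorded 2–3 times weekly.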

[10] = Acute toxicity in Balb/c mouse xenografted with SW-620 cells assessed as lethality at 10 mg/kg, po qd administered for 5 days in presence of TMZ; format: organism-based; conditions: in vivo, 120 h, time 5 day
Procedure, shortened: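 In male BALB/c nude mice (5–6 weeks), s.c. SW620 xenografts (6×10^6 cells, right armpit) were grown to about 150 mm³, then randomised, 6 per group. The agent was given once daily for 5 days, orally or i.p., in 5% DMSO/20% PEG400/10% Cremophor EL/65% saline. TMZ 50 mg/kg was given orally once daily for 5 days from day 0, 45 min after the agent. Body weight was measured 2–3 times weekly.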

O=C(c1cc(Cc2n[nH]c(=O)c3ccccc23)ccc1F)N1CCN(C(=O)C2CC2)CC1 [OLAPARIB]
IC50 (MDA-MB-436 [1]): 0.018 µM
IC50 (CAPAN-1 [2]): 0.027 µM
Activity (PC-3): Active
Activity (HCC1937): Active
Activity (CWR22R): Active
Activity (MDA-MB-468): Active
Activity (LNCaP): Active
Activity (SW-620 [3]): Active
Activity (MDA-MB-231): Active
Activity (MDA-MB-436 [4]): Active
Activity (CAPAN-1 [5]): Active
Activity (CAPAN-1 [6]): Active
Activity [7]: 15%
Activity (SW-620 [8]): Active
Activity [9]: Non-Toxic
Activity [10]: Non-Toxic
